Source: PubChem BioAssay (several laboratories)
APJ agonist – agonists of human apelin receptor APJ, primary screen, CHO-K1 cells, PathHunter beta-arrestin, luminescence. P35414. activation, % at 20 µM. 0% DMSO wells, 100% apelin. 330,000 compounds, 0.11% hits;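 active = activation more than six SD over the plate average, tested at 20 µM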;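 note: 0% = DMSO alone and 100% = apelin-13 at 10 nM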
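Material: CHO-K1 APJ beta-arrestin complementation cell line; Input: cell density 1000 per well; Incubation: compound stimulation 90 min at 25 °C, detection 60 min; Signal: luminescence from split beta-galactosidase complementation, Galacton Star/Emerald II substrate; Controls: DMSO-only wells as negative, 10 nM Apelin-13 as positive control.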
CCR6 antagonist – CCR6 receptor antagonists, primary screen, cell-based, CHO-K1, luminescence, beta-arrestin, uHTS; C-C chemokine receptor type 6 (Homo sapiens), P51684; CHO-K1 CCR6 PathHunter beta-arrestin, CCL20-stimulated; inhibition, % at 20 µM; 340,000 compounds, 0.49% hits; AID 493098, 2011;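 active = compounds whose inhibition of the agonist-driven luminescence signal at 20 µM reaches about 50%, limit read from the data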;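 note: cells stimulated with CCL20 at 14 nM final; plate controls were DMSO with CCL20 for no effect and DMSO without agonist for full effect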
Target sequence (P51684 whole entry, looked up): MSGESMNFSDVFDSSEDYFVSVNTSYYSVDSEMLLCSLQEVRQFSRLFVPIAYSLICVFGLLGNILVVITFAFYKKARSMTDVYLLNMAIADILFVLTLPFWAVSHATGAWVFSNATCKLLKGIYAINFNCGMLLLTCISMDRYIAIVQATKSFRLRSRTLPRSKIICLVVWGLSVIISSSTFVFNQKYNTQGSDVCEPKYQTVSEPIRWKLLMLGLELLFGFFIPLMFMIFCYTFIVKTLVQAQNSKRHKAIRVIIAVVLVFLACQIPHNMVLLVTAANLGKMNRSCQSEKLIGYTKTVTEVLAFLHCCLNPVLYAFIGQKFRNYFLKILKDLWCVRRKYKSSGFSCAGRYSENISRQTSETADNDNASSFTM
HTR2A ag – mouse Htr2a agonists via beta-arrestin recruitment, primary screen, cell-based, luminescence; AID 624169, 2012; activation, % at 7.6 µM; 5-hydroxytryptamine receptor 2A (Mus musculus), P35363; 360,000 compounds, 0.66% hits; CHO-K1 mHTR2A beta-arrestin complementation; percent of 30 µM serotonin response;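 active = activation above a run cutoff, the mean activation of all tested compounds plus 3 SD, cut at about 14% in these data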;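 note: 0% = plate median of compound wells and 100% = 30 µM serotonin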
NTR1 ag – agonists of human NTR1, primary screen, imaging, U2OS cells, beta-arrestin-GFP, high content. NTR1-U2OS beta-arrestin-GFP spot imaging, agonist mode. activation, % at 20 µM. Neurotensin receptor type 1 (Homo sapiens), P30989. AID 493036, 2011. 330,000 compounds, 0.17% hits;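 active = activation at or above 40% of the spot to cytoplasm intensity ratio, with at least 20 cells analyzed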;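 note: 0% = DMSO without peptide and 100% = 100 nM NTR1 peptide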
APJ antag – antagonists of human apelin receptor APJ, primary screen, CHO-K1 cells, beta-arrestin complementation, luminescence; P35414; inhibition, % at 20 µM; 330,000 compounds, 0.32% hits;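 active = inhibition above about 40% at 20 µM, limit read from the data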;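 note: cells challenged with 10 nM apelin-13 agonist together with compound; plate controls were apelin-13 plus DMSO wells for no effect and DMSO wells lacking apelin-13 for full effect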
CXCR6 inh – CXCR6 receptor inhibitors, primary screen, cell-based, beta-arrestin, luminescence, CHO-K1 PathHunter, 1536-well; 360,000 compounds, 0.36% hits; inhibition, % at 20 µM; AID 602244, 2012; in the data active = inhibition above about 34%, passing the limit was not always enough;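 note: antagonist mode with CXCL16 agonist at 10 nM final; 0% = 10 nM CXCL16 with DMSO and 100% = unstimulated wells without agonist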
MOR ag counter – OPRM1 agonists via beta-arrestin recruitment, confirmation, counter-screen for mouse HTR2A agonist project, cell-based, luminescence, single concentration; shares compounds with HTR2A ag; U2OS OPRM1 beta-arrestin PathHunter; DMSO 0%, DAMGO 9.3 µM 100%; activation, % at 9.3 µM; 2,300 compounds, 5.3% hits;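 active = mean activation above the mean of DMSO-only wells plus 3 SD, cut at about 0.5% in these data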
m5-HT2A ag conf – mouse HTR2A agonists, beta-arrestin recruitment, confirmation, cell-based, luminescence, CHO-K1 PathHunter, triplicate; 2,300 compounds, 19% hits; shares compounds with HTR2A ag; AID 624381, 2012; activation, % at 7.6 µM; DMSO 0%, 30 µM serotonin 100%;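 active = mean activation across triplicates above the hit threshold derived in the original primary screen, cut at about 15% in these data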
* marks the source's active call; other numbers are inactive results. Only some compounds are listed: those with a hit (about 1.5% of all), similar ones and a draw of the others.

Results for CCCN1CCC[C@@H]2Cc3[nH]ncc3C[C@H]21 ?
APJ agonist: -3; CCR6 antagonist: 10; HTR2A ag: 42*; NTR1 ag: 2; APJ antag: 17; CXCR6 inh: -7; MOR ag counter: -1; m5-HT2A ag conf: 171*

What do the screens show for `COP(=O)(OC)C1(O)C(=O)Nc2ccc(Br)cc21` (stereo not drawn)?
APJ agonist: -1; CCR6 antagonist: 24; HTR2A ag: 1; NTR1 ag: 1; APJ antag: 7; CXCR6 inh: -4

Results for O=C(CN1CCCCC1)c1cccc(Br)c1 ?
APJ agonist: -6; CCR6 antagonist: 68*; HTR2A ag: -3; NTR1 ag: 2; APJ antag: -12; CXCR6 inh: 28

How did Cn1c(N)c(C(=O)COC(=O)Cc2ccccc2)c(=O)n(C)c1=O do in these assays?
APJ agonist: 2; CCR6 antagonist: 12; HTR2A ag: -4; NTR1 ag: 2; APJ antag: 6; CXCR6 inh: 5

Results for c1coc(CN2Cc3ccccc3-n3nncc3C2)c1 ?
HTR2A ag: 18*; CXCR6 inh: -7; MOR ag counter: -1; m5-HT2A ag conf: -2

How did CCC1(CC)C(=O)C=CNC1=O do in these assays?
APJ agonist: -3; CCR6 antagonist: 4; HTR2A ag: 40*; NTR1 ag: 0; APJ antag: 12; CXCR6 inh: 3; MOR ag counter: -1; m5-HT2A ag conf: -4

How did CN1C2CCC1/C(=C/c1ccccn1)C(=O)/C2=C\c1ccccn1 do in these assays?
CCR6 antagonist: 49; HTR2A ag: 0; CXCR6 inh: 38*

Results for Cc1c(N=Nc2c(O)n(Cc3ccccc3)c(=O)[nH]c2=O)c(=O)n(-c2ccccc2)n1C ?
APJ agonist: -3; CCR6 antagonist: 42; HTR2A ag: -17; NTR1 ag: 0; APJ antag: 6; CXCR6 inh: 29

What do the screens show for `CNCCc1c[nH]c2ccccc12`?
APJ agonist: -5; CCR6 antagonist: -10; HTR2A ag: 32*; NTR1 ag: -1; APJ antag: -3; CXCR6 inh: 1; MOR ag counter: -1; m5-HT2A ag conf: 16*

How did Cc1nc2c(c(=O)[nH]1)C(c1ccc([N+](=O)[O-])cc1)c1c(c3ccccc3oc1=O)O2 (stereo not drawn) do in these assays?
APJ agonist: -4; CCR6 antagonist: 10; NTR1 ag: 0; APJ antag: 19

What do the screens show for `Cc1ccc(C(C)C)c(OCC(=O)N2CCN(Cc3nc4cc([N+](=O)[O-])ccc4n3C)CC2)c1`?
APJ agonist: 0; CCR6 antagonist: 17; HTR2A ag: 6; NTR1 ag: 5; APJ antag: -4; CXCR6 inh: 7

What do the screens show for `O=[N+]([O-])c1ccc(N2CCCNCC2)c2ncccc12`?
APJ agonist: 9; CCR6 antagonist: -1; HTR2A ag: 38*; NTR1 ag: 8; APJ antag: -54; CXCR6 inh: -3; MOR ag counter: -1; m5-HT2A ag conf: 22*

What do the screens show for `C=CC[C@@H](CC/C=C/C=C/CC/C=C\[C@@H]1CSC([C@@H]2C[C@@H]2C)=N1)OC`?
APJ agonist: -1; CCR6 antagonist: -3; HTR2A ag: 5; NTR1 ag: 4; APJ antag: -26; CXCR6 inh: -10

How did CC1=C2[C@@H]3OC(=O)[C@H](C)C3CC[C@@]2(C)C=CC1=O (stereo partly drawn) do in these assays?
APJ agonist: -3; CCR6 antagonist: 4; HTR2A ag: 13; NTR1 ag: 0; APJ antag: 0; CXCR6 inh: 0

What do the screens show for `COC(=O)[C@@H]1[C@@H](C(=O)OC)C2(c3ccccc3-c3ccccc32)N(c2ccc(Cl)cc2)N1C#N`?
APJ agonist: 6; CCR6 antagonist: 29; HTR2A ag: -1; NTR1 ag: 35; APJ antag: 18; CXCR6 inh: 22

Results for CN1C(=O)C(=Cc2ccc(N3CCOCC3)o2)C(=O)N(C)C1=O ?
APJ agonist: -3; CCR6 antagonist: 17; HTR2A ag: 1; NTR1 ag: 1; APJ antag: 9; CXCR6 inh: 2

What do the screens show for `COc1ccc(CCNCc2sccc2C)cc1`?
APJ agonist: 1; CCR6 antagonist: 14; HTR2A ag: 25*; NTR1 ag: 1; APJ antag: -4; CXCR6 inh: 0; MOR ag counter: 0; m5-HT2A ag conf: 9

How did COc1ccc(N2C(=O)/C(=C/c3ccc(C)o3)C(=O)NC2=S)c(OC)c1 do in these assays?
APJ agonist: -1; CCR6 antagonist: 11; HTR2A ag: 23*; NTR1 ag: 2; APJ antag: 23; CXCR6 inh: 7; MOR ag counter: -1; m5-HT2A ag conf: -4

How did CSc1ncc(/C=C2/C(=O)NC(=O)N(c3ccc(C)cc3)C2=O)cn1 do in these assays?
APJ agonist: 1; CCR6 antagonist: 8; HTR2A ag: 4; NTR1 ag: 0; APJ antag: 16; CXCR6 inh: 2

Results for O=[N+]([O-])c1ccccc1CNCCc1c[nH]c2ccccc12 ?
APJ agonist: -4; CCR6 antagonist: -5; HTR2A ag: 2; NTR1 ag: 0; APJ antag: 10; CXCR6 inh: 1

Results for Cc1cccc(C)c1OP(N)(=O)Oc1c(C)cccc1C ?
APJ agonist: -2; CCR6 antagonist: -8; HTR2A ag: 18*; NTR1 ag: -1; APJ antag: 10; CXCR6 inh: -4; MOR ag counter: -1; m5-HT2A ag conf: -2

How did Cc1ccc(N=C(/N=C(\N)N[N+](=O)[O-])Nc2ccc(C)cc2)cc1 do in these assays?
APJ agonist: -1; CCR6 antagonist: -33; HTR2A ag: -4; NTR1 ag: 2; APJ antag: -12; CXCR6 inh: -1

Results for CC(=NCc1ccc2c(c1)OCO2)c1c(O)n(-c2ccc(C)cc2)c(=O)[nH]c1=O ?
APJ agonist: -1; CCR6 antagonist: 11; HTR2A ag: 0; NTR1 ag: 0; APJ antag: 5; CXCR6 inh: 12
